System: Fibroblast
Assay: Multiplex assay against human fibroblast
Type: toxicity, cell-based
Method in brief: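 Imaging took place on a CQ1 microscope at 37°C and 5% CO2 once compound had been added to live cells stained at seeding with Hoechst33342, BioTracker Green Microtubule Cytoskeleton Dye, MitoTracker Red and Annexin V Alexa Fluor 680. CellPathfinder machine-learning gating classed cells as Hoechst high-intensity objects or normal cells, classed normal cells as having healthy, pyknosed or fragmented nuclei, and classed pyknosed cells as mitotic or apoptotic. Tubulin, mitochondrial-mass and membrane-permeability phenotypes are per cents of the healthy-nucleus cells.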

[1] = 12 h, 1 µM, compound concentration 1 uM, replicate 1
[2] = 12 h, 1 µM, compound concentration 1 uM, replicate 2
[3] = 12 h, 10 µM, compound concentration 10 uM, replicate 1
[4] = 12 h, 10 µM, compound concentration 10 uM, replicate 2
[5] = 24 h, 1 µM, compound concentration 1 uM, replicate 1
[6] = 24 h, 1 µM, compound concentration 1 uM, replicate 2
[7] = 24 h, 10 µM, compound concentration 10 uM, replicate 1
[8] = 24 h, 10 µM, compound concentration 10 uM, replicate 2
[9] = 48 h, 1 µM, compound concentration 1 uM, replicate 1
[10] = 48 h, 1 µM, compound concentration 1 uM, replicate 2
[11] = 48 h, 10 µM, compound concentration 10 uM, replicate 1
[12] = 48 h, 10 µM, compound concentration 10 uM, replicate 2

CN1CCN(c2cc(-c3ccccc3)nc(N)n2)CC1
Population Apoptotic (%) [1]: 47%
Population Fragmented Nuclei (%) [1]: 15%
Population Healthy Nuclei (%) [1]: 68%
Population Hoechst High Intensity Objects (%) [1]: 2%
Population Membrane Permeable-Phenotype (%) [1]: 1%
Population Mitochondria Different-Phenotype (%) [1]: 10%
Population Mitotic Cells (%) [1]: 52%
Population Normal (%) [1]: 97%
Population Pyknosed Nuclei (%) [1]: 15%
Population Tubulin-Different-Phenotype (%) [1]: 25%
Total Cell Count [1]: 135
Population Apoptotic (%) [2]: 37%
Population Fragmented Nuclei (%) [2]: 28%
Population Healthy Nuclei (%) [2]: 45%
Population Hoechst High Intensity Objects (%) [2]: 5%
Population Membrane Permeable-Phenotype (%) [2]: 11%
Population Mitochondria Different-Phenotype (%) [2]: 11%
Population Mitotic Cells (%) [2]: 62%
Population Normal (%) [2]: 94%
Population Pyknosed Nuclei (%) [2]: 26%
Population Tubulin-Different-Phenotype (%) [2]: 66%
Total Cell Count [2]: 97
Population Apoptotic (%) [3]: 48%
Population Fragmented Nuclei (%) [3]: 16%
Population Healthy Nuclei (%) [3]: 67%
Population Hoechst High Intensity Objects (%) [3]: 2%
Population Membrane Permeable-Phenotype (%) [3]: 0%
Population Mitochondria Different-Phenotype (%) [3]: 6%
Population Mitotic Cells (%) [3]: 51%
Population Normal (%) [3]: 97%
Population Pyknosed Nuclei (%) [3]: 15%
Population Tubulin-Different-Phenotype (%) [3]: 44%
Total Cell Count [3]: 216
Population Apoptotic (%) [4]: 36%
Population Fragmented Nuclei (%) [4]: 40%
Population Healthy Nuclei (%) [4]: 36%
Population Hoechst High Intensity Objects (%) [4]: 7%
Population Membrane Permeable-Phenotype (%) [4]: 10%
Population Mitochondria Different-Phenotype (%) [4]: 12%
Population Mitotic Cells (%) [4]: 64%
Population Normal (%) [4]: 92%
Population Pyknosed Nuclei (%) [4]: 22%
Population Tubulin-Different-Phenotype (%) [4]: 67%
Total Cell Count [4]: 118
Population Apoptotic (%) [5]: 75%
Population Fragmented Nuclei (%) [5]: 17%
Population Healthy Nuclei (%) [5]: 65%
Population Hoechst High Intensity Objects (%) [5]: 2%
Population Membrane Permeable-Phenotype (%) [5]: 1%
Population Mitochondria Different-Phenotype (%) [5]: 3%
Population Mitotic Cells (%) [5]: 25%
Population Normal (%) [5]: 97%
Population Pyknosed Nuclei (%) [5]: 16%
Population Tubulin-Different-Phenotype (%) [5]: 19%
Total Cell Count [5]: 145
Population Apoptotic (%) [6]: 47%
Population Fragmented Nuclei (%) [6]: 36%
Population Healthy Nuclei (%) [6]: 44%
Population Membrane Permeable-Phenotype (%) [6]: 8%
Population Mitochondria Different-Phenotype (%) [6]: 8%
Population Mitotic Cells (%) [6]: 52%
Population Pyknosed Nuclei (%) [6]: 18%
Population Tubulin-Different-Phenotype (%) [6]: 50%
Total Cell Count [6]: 106
Population Apoptotic (%) [7]: 41%
Population Fragmented Nuclei (%) [7]: 12%
Population Healthy Nuclei (%) [7]: 70%
Population Hoechst High Intensity Objects (%) [7]: 2%
Population Membrane Permeable-Phenotype (%) [7]: 1%
Population Mitochondria Different-Phenotype (%) [7]: 6%
Population Mitotic Cells (%) [7]: 58%
Population Normal (%) [7]: 97%
Population Pyknosed Nuclei (%) [7]: 17%
Population Tubulin-Different-Phenotype (%) [7]: 41%
Total Cell Count [7]: 213
Population Apoptotic (%) [8]: 29%
Population Fragmented Nuclei (%) [8]: 33%
Population Healthy Nuclei (%) [8]: 43%
Population Membrane Permeable-Phenotype (%) [8]: 4%
Population Mitotic Cells (%) [8]: 70%
Population Pyknosed Nuclei (%) [8]: 23%
Population Tubulin-Different-Phenotype (%) [8]: 64%
Total Cell Count [8]: 107
Population Apoptotic (%) [9]: 70%
Population Fragmented Nuclei (%) [9]: 22%
Population Healthy Nuclei (%) [9]: 62%
Population Hoechst High Intensity Objects (%) [9]: 2%
Population Membrane Permeable-Phenotype (%) [9]: 0%
Population Mitochondria Different-Phenotype (%) [9]: 2%
Population Mitotic Cells (%) [9]: 30%
Population Normal (%) [9]: 97%
Population Pyknosed Nuclei (%) [9]: 15%
Population Tubulin-Different-Phenotype (%) [9]: 20%
Total Cell Count [9]: 137
Population Apoptotic (%) [10]: 50%
Population Fragmented Nuclei (%) [10]: 36%
Population Healthy Nuclei (%) [10]: 49%
Population Hoechst High Intensity Objects (%) [10]: 3%
Population Membrane Permeable-Phenotype (%) [10]: 2%
Population Mitochondria Different-Phenotype (%) [10]: 6%
Population Mitotic Cells (%) [10]: 50%
Population Normal (%) [10]: 96%
Population Pyknosed Nuclei (%) [10]: 14%
Population Tubulin-Different-Phenotype (%) [10]: 54%
Total Cell Count [10]: 101
Population Apoptotic (%) [11]: 40%
Population Fragmented Nuclei (%) [11]: 26%
Population Healthy Nuclei (%) [11]: 58%
Population Hoechst High Intensity Objects (%) [11]: 3%
Population Membrane Permeable-Phenotype (%) [11]: 0%
Population Mitochondria Different-Phenotype (%) [11]: 0%
Population Mitotic Cells (%) [11]: 59%
Population Normal (%) [11]: 96%
Population Pyknosed Nuclei (%) [11]: 14%
Population Tubulin-Different-Phenotype (%) [11]: 31%
Total Cell Count [11]: 227
Population Apoptotic (%) [12]: 66%
Population Fragmented Nuclei (%) [12]: 50%
Population Healthy Nuclei (%) [12]: 39%
Population Membrane Permeable-Phenotype (%) [12]: 9%
Population Mitochondria Different-Phenotype (%) [12]: 9%
Population Mitotic Cells (%) [12]: 33%
Population Pyknosed Nuclei (%) [12]: 10%
Population Tubulin-Different-Phenotype (%) [12]: 60%
Total Cell Count [12]: 114

From ChEMBL document CHEMBL5058577, “EUbOPEN Chemogenomics Library 2 (Multiplex)” (2022)
